The values below come from ChEMBL document CHEMBL3286218, “Structure-activity relationship studies of N-methylated and N-hydroxylated spider polyamine toxins as inhibitors of ionotropic glutamate receptors” (J Med Chem, 2014).

Common to all, as to type: cell-based
Assay [1] concerns the target Glutamate NMDA receptor; Grin1/Grin2a (Rattus norvegicus) (UniProt P35439+Q00959). Description: Inhibition of rat recombinant GluN1/2A expressed in Xenopus oocytes assessed as inhibition of glutamate/glycine-evoked channel current at 100 nM at holding potential of -80 mV by two-electrode voltage clamp technique. Put shortly:
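Single-concentration screen at 100 nM on oocytes expressing GluN1/2A (1:10 cRNA ratio), two-electrode clamp at −80 mV, rt, in frog Ringer's. Percent inhibition of current evoked by 100 μM L-glutamate plus 100 μM glycine, with compound bath-applied in Ringer's.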
In general terms: Two-electrode voltage clamp holds a large cell at a set potential and records current.

Assay [2] deals with Glutamate NMDA receptor; Grin1/Grin2a (Rattus norvegicus, UniProt P35439+Q00959). Description: Inhibition of rat recombinant GluN1/2A expressed in Xenopus oocytes assessed as inhibition of glutamate/glycine-evoked channel current at holding potential of -80 mV by two-electrode voltage clamp technique. Summed up:
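Oocytes were injected with GluN1/N2A cRNA at a 1:10 ratio (25 nL at 0.5 ng/nL), incubated at 17 °C in Barth's medium with gentamicin, and recorded after 2−4 days. Clamp at −80 mV, rt, in frog Ringer's (BaCl₂, pH 7.6). Increasing antagonist was co-applied with 100 μM L-glutamate plus 100 μM glycine. IC50 came from a Hill fit over 3−8 oocytes.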

For the next assay, the species on record is Rattus norvegicus. Description: Selectivity ratio of IC50 for rat recombinant GluN1/2A expressed in Xenopus oocytes to IC50 for rat recombinant GluA1 expressed in Xenopus oocytes.
The next assay deals with Glutamate receptor 1 (Rattus norvegicus, UniProt P19490). Description: Inhibition of rat recombinant GluA1 expressed in Xenopus oocytes assessed as inhibition of glutamate-induced channel current at holding potential of -80 mV by two-electrode voltage clamp technique. Put shortly: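 GluA1_i cRNA (25 nL at 1 ng/nL) injected into collagenase-treated oocytes, kept at 17 °C in Barth's medium (pH 7.4) with gentamicin, recorded 2−4 days later. Held at −80 mV, rt, superfused with frog Ringer's (BaCl₂, pH 7.6). Antagonist co-applied with 300 μM L-glutamate at rising concentrations. Curves from 3−8 oocytes fitted to a Hill equation for IC50.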
Sequence of Glutamate receptor 1 (P19490 whole entry, the tested form may be a part): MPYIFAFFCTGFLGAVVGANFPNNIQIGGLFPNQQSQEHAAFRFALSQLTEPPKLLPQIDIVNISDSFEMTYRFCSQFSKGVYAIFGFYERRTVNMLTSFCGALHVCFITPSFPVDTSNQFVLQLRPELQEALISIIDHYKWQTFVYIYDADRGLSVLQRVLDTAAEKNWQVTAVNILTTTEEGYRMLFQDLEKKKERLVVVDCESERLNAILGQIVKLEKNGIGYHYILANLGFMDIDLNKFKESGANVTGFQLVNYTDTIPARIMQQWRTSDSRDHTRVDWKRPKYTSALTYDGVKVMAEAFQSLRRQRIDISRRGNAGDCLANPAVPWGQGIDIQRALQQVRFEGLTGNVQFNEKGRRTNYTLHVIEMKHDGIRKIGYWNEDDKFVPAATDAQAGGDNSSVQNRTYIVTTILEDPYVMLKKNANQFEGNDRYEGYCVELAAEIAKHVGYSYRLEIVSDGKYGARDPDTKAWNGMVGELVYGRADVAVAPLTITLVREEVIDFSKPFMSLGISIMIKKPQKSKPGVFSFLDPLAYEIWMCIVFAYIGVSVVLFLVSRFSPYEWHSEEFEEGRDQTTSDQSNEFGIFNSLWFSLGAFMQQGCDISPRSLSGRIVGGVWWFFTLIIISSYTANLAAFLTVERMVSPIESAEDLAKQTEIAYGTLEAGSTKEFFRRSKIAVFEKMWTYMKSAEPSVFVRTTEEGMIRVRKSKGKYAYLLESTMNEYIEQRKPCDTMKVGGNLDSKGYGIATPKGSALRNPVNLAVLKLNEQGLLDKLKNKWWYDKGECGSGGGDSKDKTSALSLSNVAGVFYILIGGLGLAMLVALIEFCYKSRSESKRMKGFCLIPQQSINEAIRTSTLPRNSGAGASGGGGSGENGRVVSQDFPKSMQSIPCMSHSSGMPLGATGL

For assay [3], the target named is Glutamate receptor 1 (Rattus norvegicus) (UniProt P19490). Description: Inhibition of rat recombinant GluA1 expressed in Xenopus oocytes assessed as inhibition of glutamate-induced channel current at 100 nM at holding potential of -80 mV by two-electrode voltage clamp technique. Summed up:
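Xenopus oocytes injected with GluA1_i cRNA (25 nL of 1 ng/nL), kept 2–4 days at 17 °C in Barth's medium with gentamicin. Two-electrode voltage clamp at room temperature in superfused frog Ringer's (Ba2+-containing, pH 7.6). Current evoked by 300 μM L-glutamate; test compound at 100 nM added by bath, co-applied with agonist. Percent inhibition of the evoked current recorded.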

Sequence of Glutamate receptor 1 (Rattus norvegicus) (P19490 whole entry, the tested form may be a part): as above

By inhibition is commonly meant the relative decrease from the control value, in per cent. On to `NCCCNCCCCNCCCNCCCN(O)CCCNC(=O)Cc1c[nH]c2cccc(O)c12`, for which the inhibition in assay [1] is > 90%.

On to `NCCCNCCCCNCCCNCCCNCCCNC(=O)Cc1ccc(O)cc1O`, for which the inhibition in assay [1] is > 90%.

By IC50 is commonly meant the concentration needed to halve the response being measured. For `N=C(N)NCCC[C@H](N)C(=O)NCCCNCCCC[C@H](N)C(=O)NCCCCCNC(=O)[C@H](CC(N)=O)NC(=O)Cc1c[nH]c2cccc(O)c12`, the results for the inhibition in assay [1] and in assay [3] were < 20% and 84%, respectively. For the same compound, the IC50 in assay [2] worked out at 387 nM; on Glutamate receptor 1 it was 15 nM. The Ratio IC50 in the assay listed under Rattus norvegicus is 26.

Take `C[N+](C)(CCCC[C@H](N)C(=O)NCCCCCNC(=O)[C@H](CC(N)=O)NC(=O)Cc1c[nH]c2cccc(O)c12)CCCNC(=O)[C@@H](N)CCCNC(=N)N`: the inhibition was < 20% in assay [1] and > 40% in assay [3]. For the same compound, the concentration for half-maximal inhibition (IC50) in assay [2] came to 3850 nM; at Glutamate receptor 1, 123 nM.

For the compound `NCCCNCCCCNCCCNCCCNCCCNC(=O)Cc1c[nH]c2cccc(O)c12`, the inhibition in assay [1] was > 90%.

`NCCCNCCCCNCCCNCCCN(O)CCCNC(=O)Cc1c[nH]c2ccccc12`: the inhibition in assay [1] is > 90%. The IC50 in assay [2] amounted to 12 nM; on Glutamate receptor 1 it was 11 nM.

In the case of `N=C(N)NCCC[C@H](N)C(=O)NCCCNCCCC[C@H](N)C(=O)NCCCCCNC(=O)[C@H](CC(N)=O)NC(=O)Cc1c[nH]c2ccccc12`, the inhibition in assay [1] is < 20%; in assay [3], 81%.

For `CN(CCCC[C@H](N)C(=O)NCCCCCNC(=O)[C@H](CC(N)=O)NC(=O)Cc1c[nH]c2cccc(O)c12)CCCNC(=O)[C@@H](N)CCCNC(=N)N`, the values for the inhibition in assay [1] and in assay [3] were < 20% and > 40%, respectively. The half-maximal inhibitory concentration (IC50) in assay [2] was 1630 nM; on Glutamate receptor 1 it was 52 nM.

Turning to `C[N+](C)(CCCC[C@H](N)C(=O)NCCCCCNC(=O)[C@H](CC(N)=O)NC(=O)Cc1c[nH]c2ccccc12)CCCNC(=O)[C@@H](N)CCCNC(=N)N`, the figures for the inhibition in assay [1] and in assay [3] were < 20% and > 40%, respectively.

On to `CN(CCCC[C@H](N)C(=O)NCCCCCNC(=O)[C@H](CC(N)=O)NC(=O)Cc1c[nH]c2ccccc12)CCCNC(=O)[C@@H](N)CCCNC(=N)N`, for which the inhibition in assay [1] was < 20%; in assay [3], > 40%.

Turning to `NCCCNCCCCNCCCNCCCNCCCNC(=O)Cc1c[nH]c2ccccc12`, in assay [1], the inhibition was > 90%.
